Calls of active or inactive are those of the source. No cut-off for these calls is given here.
Tests used:
Format in all cases: tissue-based
Settings in all cases: Oryctolagus cuniculus, target entry is the homologue from another species
[1] = target: 5-hydroxytryptamine receptor 2A (Homo sapiens) (UniProt P28223); test: Dissociation equilibrium constant against the vascular 5-hydroxytryptamine 2A receptor in the rabbit […] aorta
[2] = target: 5-hydroxytryptamine receptor 1B (Homo sapiens) (UniProt P28222); test: Dissociation equilibrium constant against the vascular 5-hydroxytryptamine 1B like receptor in the rabbit saphenous vein
Sequence of 5-hydroxytryptamine receptor 1B (Homo sapiens) (P28222 whole entry): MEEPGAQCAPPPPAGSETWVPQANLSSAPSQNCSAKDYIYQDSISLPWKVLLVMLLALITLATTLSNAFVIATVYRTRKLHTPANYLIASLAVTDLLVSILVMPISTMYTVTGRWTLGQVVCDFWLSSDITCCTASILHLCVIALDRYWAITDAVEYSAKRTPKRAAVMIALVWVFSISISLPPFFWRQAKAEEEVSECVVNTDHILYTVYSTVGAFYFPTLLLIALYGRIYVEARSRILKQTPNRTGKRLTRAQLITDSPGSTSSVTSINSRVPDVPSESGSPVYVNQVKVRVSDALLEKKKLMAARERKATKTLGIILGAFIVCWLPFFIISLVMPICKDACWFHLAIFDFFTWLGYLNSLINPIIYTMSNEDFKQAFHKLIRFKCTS
How it was run: (§1)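 Saphenous vein rings (4–5 mm) from male New Zealand white rabbits, killed with pentobarbitone 80 mg/kg iv and exsanguination, mounted on tungsten wires. Phenoxybenzamine 0.3 μM for 30 min, washed out, 1 μM 5HT viability check. Cumulative 5HT curve, then after 60 min recovery a test compound curve. Non-agonists tested as 5HT antagonists, giving apparent pKB.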

[3] = target: 5-hydroxytryptamine receptor 1B (Homo sapiens) (UniProt P28222); test: The dissociation equilibrium constant (pKB=-log KB) of compound was determined against the vascular 5-hydroxytryptamine 1B like receptor in the rabbit saphenous vein(RbSV); NS=non surmountable; how it was run: as §1

Sequence of 5-hydroxytryptamine receptor 2A (Homo sapiens) (P28223 whole entry): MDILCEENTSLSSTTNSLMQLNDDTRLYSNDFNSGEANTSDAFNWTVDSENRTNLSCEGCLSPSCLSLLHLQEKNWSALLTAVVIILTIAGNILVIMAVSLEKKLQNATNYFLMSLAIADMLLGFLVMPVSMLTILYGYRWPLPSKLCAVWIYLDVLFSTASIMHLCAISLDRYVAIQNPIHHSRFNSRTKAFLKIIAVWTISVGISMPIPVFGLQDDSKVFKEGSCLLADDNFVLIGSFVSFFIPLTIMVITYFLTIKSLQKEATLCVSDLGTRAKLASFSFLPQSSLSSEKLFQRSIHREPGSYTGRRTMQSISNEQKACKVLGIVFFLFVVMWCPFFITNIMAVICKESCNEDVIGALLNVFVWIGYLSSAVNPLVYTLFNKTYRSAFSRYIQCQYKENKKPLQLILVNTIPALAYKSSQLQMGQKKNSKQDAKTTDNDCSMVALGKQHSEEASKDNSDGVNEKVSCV

Compound	pKB [1]	pKB [2]	pKB [3]
CCOC(=O)c1[nH]c2ccc(CCN3C(=O)CNC3=O)cc2c1-c1ccncc1	< 5	5.29	–
CCOC(=O)c1[nH]c2ccc(CCN3C(=O)CSC3=O)cc2c1CCN(C)C	7.56	7.72	–
CN(C)CCc1c(C(=O)OCc2ccccc2)[nH]c2ccc(CCN3C(=O)CNC3=O)cc12	7.3	7.91	–
CC(C)OC(=O)c1[nH]c2ccc(CCN3C(=O)CNC3=O)cc2c1CCN(C)C	6.57	6.85	–
CC(C)OC(=O)c1[nH]c2ccc(CCN3C(=O)NC(C)(C)C3=O)cc2c1C1=CCN(C)CC1	< 5	6.34	–
CCOC(=O)c1[nH]c2ccc(CCN3C(=O)c4ccccc4C3=O)cc2c1C1=CCN(C)CC1	5.02	6.42	–
CCOC(=O)c1[nH]c2ccc(CCN3C(=O)CNC3=O)cc2c1C1=CCN(C)CC1	< 5	5.88	–
CCOC(=O)c1[nH]c2ccc(CCN3C(=O)CCC3=O)cc2c1CCN(C)C	6.3	6.78	–
CCOC(=O)c1[nH]c2ccc(CCN3CCCC3=O)cc2c1CCN(C)C	5.5	6.1	–
CCOC(=O)c1[nH]c2ccc(CCN3C(=O)CNC3=O)cc2c1C1CCN(C)CC1	< 5	< 5	–
CC(C)OC(=O)c1[nH]c2ccc(CN3C(=O)NC(C)(C)C3=O)cc2c1CCN(C)C	5.62	5.62	–
COC(=O)c1[nH]c2ccc(CCN3C(=O)c4ccccc4C3=O)cc2c1CCN(C)C	5.66	7.39	–
CC(C)OC(=O)c1[nH]c2ccc(CCN3C(=O)NC(C)(C)C3=O)cc2c1CCN(C)C	5.8	6.82	–
COC(=O)c1[nH]c2ccc(CCN3C(=O)CNC3=O)cc2c1-c1ccncc1	< 5	–	inactive
CC(C)OC(=O)c1[nH]c2ccc(CCN3C(=O)NC(C)(C)C3=O)cc2c1-c1ccncc1	< 5	5.25	–
CN(C)CCc1c(C(=O)OC2CCCCC2)[nH]c2ccc(CCN3C(=O)NC(C)(C)C3=O)cc12	4.77	5.95	–
CCOC(=O)c1[nH]c2ccc(CCN3C(=O)c4ccccc4C3=O)cc2c1CCN(C)C	6.26	7.54	–
CCOC(=O)c1[nH]c2ccc(CCN3C(=O)NC(C)(C)C3=O)cc2c1CCN(C)C	5.23	7.34	–

More lines, now with the values ahead:

pKB [1]	pKB [2]	pKB [3]	Compound
4.6	4.8	–	CN(C)CCc1c(C#N)[nH]c2ccc(CC3COC(=O)N3)cc12 (stereo unspecified)
< 5	6.97	–	COC(=O)c1[nH]c2ccc(CCN3C(=O)CNC3=O)cc2c1CCN(C)C
5.88	6.61	–	COC(=O)c1[nH]c2ccc(CCC3COC(=O)N3)cc2c1CCN(C)C (stereo unspecified)
5.15	5.41	–	COC(=O)c1[nH]c2ccc(CN3C(=O)CNC3=O)cc2c1CCN(C)C
6.76	7.21	–	CCOC(=O)c1[nH]c2ccc(CCC3COC(=O)N3)cc2c1CCN(C)C (stereo unspecified)
< 5	6	–	COC(=O)c1[nH]c2ccc(CCN3CCOC3=O)cc2c1CCN(C)C
< 5	6.17	–	CN(C)CCc1c(C(=O)O)[nH]c2ccc(CCN3C(=O)CNC3=O)cc12
< 5	5.86	–	CN(C)CCc1c(Br)[nH]c2ccc(CC3COC(=O)N3)cc12 (stereo unspecified)
< 4.5	4.75	–	CN(C)CCc1c(C(N)=O)[nH]c2ccc(CC3COC(=O)N3)cc12 (stereo unspecified)
5.86	5.32	–	CCOC(=O)c1[nH]c2ccc(CN3C(=O)CNC3=O)cc2c1CCN(C)C
5.66	6.12	–	CCOC(=O)c1[nH]c2ccc(CC3COC(=O)N3)cc2c1CCN(C)C (stereo unspecified)
6.2	7.3	–	CCOC(=O)c1[nH]c2ccc(CCC3NC(=O)N(C)C3=O)cc2c1CCN(C)C (stereo unspecified)
5.52	6.54	–	CCOC(=O)c1[nH]c2ccc(CN3C(=O)NC(C)(C)C3=O)cc2c1CCN(C)C
5.03	6.45	–	COC(=O)c1[nH]c2ccc(CN3C(=O)NC(C)(C)C3=O)cc2c1CCN(C)C
5.02	6.88	–	COC(=O)c1[nH]c2ccc(CCN3C(=O)NC(C)(C)C3=O)cc2c1CCN(C)C
